Assay outcomes (PubChem)
SIAE inh: inhibitors of human sialic acid acetylesterase SIAE | inhibition, % at 9.66 µM | Q9HAT2 | SIAE FP-Rh probe binding, fluorescence polarization | AID 1053197 | hit rate 0.69% among 370,000;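 active = inhibition above a cutoff: mean of compounds within the control limits plus 3 SD of those, cut at about 17% in these data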;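 also: 0% = plate median of compound wells and 100% = probe without SIAE protein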
HTRA1 inhibitor: inhibitors of human serine peptidase HTRA1. Q92743. recombinant HTRA1, FP-rhodamine activity-based probe, fluorescence polarization. inhibition, % at 5.96 µM. hit rate 0.5% among 340,000. AID 504803; in the data active = inhibition above about 36%;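 also: 0% = enzyme with DMSO and 100% = wells lacking enzyme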
mABHD4 FP: inhibits mouse alpha/beta hydrolase domain 4; Q8VD66; inhibition, % at 8.92 µM; hit rate 0.54% among 370,000; purified mABHD4, FP-Rh probe fluorescence polarization;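 active = inhibition exceeding the mean over every tested compound plus 3 SD, cut at about 30% in these data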;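 also: 0% = plate median of compound wells and 100% = S159A mutant with DMSO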
Target sequence (Q8VD66 whole entry, looked up, the tested form may be a part): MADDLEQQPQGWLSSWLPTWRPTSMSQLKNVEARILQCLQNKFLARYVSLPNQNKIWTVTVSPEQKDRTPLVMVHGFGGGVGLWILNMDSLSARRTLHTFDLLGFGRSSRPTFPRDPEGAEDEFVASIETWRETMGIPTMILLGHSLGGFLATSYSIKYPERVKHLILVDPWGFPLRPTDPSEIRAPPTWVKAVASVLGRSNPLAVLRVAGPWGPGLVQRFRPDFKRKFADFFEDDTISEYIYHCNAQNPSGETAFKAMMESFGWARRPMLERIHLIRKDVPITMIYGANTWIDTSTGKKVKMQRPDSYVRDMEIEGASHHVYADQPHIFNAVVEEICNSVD
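Test system: mABHD4 protein | Buffer or medium: HEPES pH 7.0 buffer, 150 mM NaCl, 0.01% Pluronic F-127 | Probe or stimulus: FP-Rh fluorescent activity-based probe, added after compound pre-incubation | Timing: Pre-incubation 45 min, probe exposure 60 min, at 25 °C | Technique: Fluorescence polarization, excitation 525 nm, emission 598 nm, BODIPY TMR filters | Repeats: Single well per compound (singlicate)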
PRMT1 FP inh: inhibitors of human PRMT1; AID 652257; Q99873; recombinant PRMT1, activity-based probe fluorescence polarization; inhibition, % at 2.79 µM; hit rate 1.3% among 370,000;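 active = inhibition above about 21% made by adding two undisclosed values, limit read from the data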
rCAG binder: r(CAG) repeat RNA binding | TO-PRO-1 dye displacement fluorescence | inhibition, % at 3 µM | hit rate 1.3% among 370,000;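 active = inhibition above the plate cutoff, the mean of all test compounds on that plate plus 3 SD, cut at about 35% in these data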;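 also: 0% = DMSO alone and 100% = 100 µM mitoxantrone as full dye displacement; higher means more dye released from RNA so lower well fluorescence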
SIAE inh conf: human SIAE inhibition, confirmation; SIAE FP-Rh activity-based probe, fluorescence polarization; AID 1117263; shares compounds with SIAE inh; inhibition, % at 9.66 µM; hit rate 13% among 2,300;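 active = mean inhibition of the replicates above the hit cutoff set in the primary screen, cut at about 17% in these data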;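 also: 0% = SIAE with DMSO and probe and 100% = probe without SIAE; inhibitors lower polarization as more probe stays unbound to SIAE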
Numbers without * were called inactive; . = not tested or not shown. An excerpt weighted towards active compounds, which were near 3.3% of everything screened.

SMILES	SIAE inh	HTRA1 inhibitor	mABHD4 FP	PRMT1 FP inh	rCAG binder	SIAE inh conf
COc1cccc(-c2csc(NC(=O)C3CC3)n2)c1	-4	-8	-1	-2	-2	.
COC(=O)C(Cc1c[nH]c2ccccc12)NC(=O)c1cncc(Br)c1 (stereo not drawn)	20*	-1	4	-2	-2	1
COCCCNC(=O)CC[C@H]1O[C@@H](n2cnc3c(NC(=O)c4ccccc4)ncnc32)[C@H](O)[C@@H]1O	2	.	8	-2	0	.
NS(=O)(=O)c1ccc(NC(=S)Nc2ccc(F)c(F)c2)cc1	1	4	2	-3	0	.
COC(=O)C[C@H]1c2ccccc2S(=O)(=O)N1Cc1ccc(OC)cc1	-3	-2	2	1	-5	.
COc1ccc(CC(=O)N/N=C/c2cccnc2)cc1OC	2	3	-3	1	-6	.
CC(=O)Nc1ccc(/C=C2/Sc3ccccc3C2=O)cc1	.	6	.	.	.	.
CC(=O)c1ccc(N2Cc3ccccc3/C2=N\C(=O)Nc2ccccc2)cc1	26*	-4	6	1	2	2
COc1cc(CCC(=O)NCCc2ccc(F)cc2)cc(OC)c1OC	18*	-4	-3	0	-6	-12
COc1ccc(Cl)cc1NC(=S)N1CCN(C(=O)c2ccco2)CC1	39*	7	3	-2	7	-5
CC1(C(=O)O)CCCN(C(=O)c2ccc3c(c2)C(C)(C)CCC3(C)C)C1 (stereo not drawn)	-3	.	-1	5	16	.
O=C(O)c1cc([N+](=O)[O-])c(Sc2nc3ccccc3[nH]2)c([N+](=O)[O-])c1	2	1	-1	11	2	.
Cc1occc1-c1nnc(SCC(=O)N[C@@H]2CCc3ccccc32)n1-c1ccccc1	0	.	6	-8	4	.
Cc1ccc(S(=O)(=O)N2[C@@H](c3ccccc3F)C(C(=O)O)=CC[C@H]2c2cccc(C)c2)cc1	-5	-5	8	-2	26	.
COc1cccc(C(=O)Nc2ccc(S(=O)(=O)Nc3onc(C)c3C)cc2)c1	-4	10	-20	4	16	.
COc1ccccc1N1CCN(CC(O)COc2ccc(C)cc2C)CC1 (stereo not drawn)	-5	1	8	-4	-4	.
CCOc1ccc(S(=O)(=O)NCCC(=O)OCN2C(=O)c3ccccc3C2=O)cc1	18*	6	5	-1	0	2
Oc1ccccc1-c1csc(-c2ccccc2)n1	-3	-24	-14	2	9	.
COCCNc1nc(-c2ccc(OC)cc2)c(-c2ccc(OC)cc2)s1	19*	16	5	3	-1	7
COC(=O)[C@]12C[C@H](CC(=O)N3CCC(c4ccccc4)CC3)C(=O)N(Cc3cccc4ccccc34)C1=C[C@H](C1CCCC1)O[C@@H]2C	-8	.	-8	0	10	.
COc1cc(NS(=O)(=O)c2ccc(NC(C)=O)cc2)nc(OC)n1	0	5	1	0	0	.
CC(=O)C1(C(=O)NCc2ccccc2)CC(c2ccccn2)=NO1 (stereo not drawn)	-6	.	-6	0	5	.
Nn1c(SCC(=O)N2CCCC2)nnc1-c1cccs1	17*	1	6	-1	1	-1
Cc1nc(N2CCN(S(=O)(=O)c3ccc(Br)cc3)CC2)c2c(C)c(C)sc2n1	19*	-5	2	-3	1	-7
Cc1ccc2c(c1)c1c3n2CCN(C(=O)C2CC2)C3CCC1 (stereo not drawn)	12	5	7	1	8	.
SMILES	SIAE inh	HTRA1 inhibitor	mABHD4 FP	PRMT1 FP inh	rCAG binder	SIAE inh conf
O=C1c2ccccc2C2=Nc3ccccc3SC(c3cccc(F)c3)C12 (stereo not drawn)	18*	5	18	3	9	-10
CCN(CCn1cccn1)C(=O)c1cc(COc2c(F)cccc2F)on1	46*	2	3	-2	-2	1
c1ccc(-c2cc3nc(NCC4CC4)nc(NCC4CCCCC4)c3s2)cc1	5	.	14	1	9	.
Cc1cc(C(F)(F)F)nc(SCC(=O)NC2CCCCC2)n1	-6	2	4	0	1	.
CCCn1c(N)c(C(=O)CSc2nc(C3CC3)n(-c3ccccc3)n2)c(=O)[nH]c1=O	-4	-1	2	0	2	.
COC(=O)[C@]12C[C@H](CC(=O)NCCc3ccccc3OC)C(=O)N(Cc3ccc(Cl)cc3Cl)C1=C[C@H](C(C)(C)C)O[C@@H]2C	11	.	-5	2	6	.
CC1(c2nnnn2C2CCCCC2)CSCC(=O)N1CCc1ccc(O)cc1 (stereo not drawn)	5	.	1	-2	3	.
CCOc1cc(-c2cc(-c3ccc(C)cc3)nc(N)c2C#N)ccc1O	-12	-21	-41	2	11	.
Cc1ccnc(NC(=O)c2cccc(S(=O)(=O)NCc3ccccc3)c2)c1	21*	-20	-8	-10	0	-3
CN(C(=O)COC(=O)c1ccc(Cl)c(S(=O)(=O)N2CCCCCC2)c1)C1CCS(=O)(=O)C1 (stereo not drawn)	19*	-1	4	-3	0	3
Cc1cc2oc(C(=O)N3CCN(CCc4ccccn4)CC3)c(C)c2cc1C	24*	1	-1	1	-11	5
Cc1cccnc1NC(=O)CNC(=O)c1ccccc1	-3	1	1	-2	2	.
O=C(CSc1ccc(-c2cccnc2)nn1)N1CCCCCC1	27*	2	-3	0	-1	1
COC(=O)c1ccc2c(C3(c4c[nH]c5ccccc45)CCN(C(=O)OC(C)(C)C)CC3)c[nH]c2c1	-11	.	-44	3	17	.
CC1=C(C(=O)N2CCCCCC2)CC(CC(=O)NC2CCCCC2)C(=O)N1CCC1=CCCCC1 (stereo not drawn)	0	.	-1	-1	-1	.
O=C(CSc1nnc(-c2cccc(F)c2)o1)NC1CCCC1	20*	1	1	4	-2	-1
O=[N+]([O-])c1cc(C=NN2CCN(Cc3ccccc3Cl)CC2)ccc1Cl	6	.	-11	5	1	.
O=C(Cc1cn(Cc2ccccc2)c2ccccc12)Nc1ccc(Nc2cccnc2)cc1	26*	.	22	14	8	28*
O=C(COc1ccc(Cl)cc1Cl)N1CCCCCC1	18*	-9	-6	-2	-3	-3
COc1ccc(NS(=O)(=O)c2cccc(C(=O)NN=Cc3ccc(OC)cc3OC)c2)cc1	8	-27	-42	-1	9	.
COc1ccc2[nH]c3c(c2c1)CCN[C@]31C(=O)N(C)c2ccccc21	-2	.	3	0	2	.
CN(C(=O)[C@H]1O[C@@H](n2cnc3c(=O)[nH]c(N)nc32)[C@H](O)[C@@H]1O)C1CCCCC1	41*	.	-6	-3	2	46*
O=C(CCc1c[nH]c2ccccc12)NCCc1ccc2c(c1)OCCO2	17*	-1	0	7	2	-2
